# A selection: hits, their analogues and other compounds. The true share with any hit is near 2.4%.
# Dynein cargo inh: inhibitors of GR-EGFP nuclear translocation, primary screen, dynein cargo transport inhibitor project, imaging, high-content, 3617.4 mouse cells; AID 1381, 2008; hit rate 0.47% among 220,000; test concentration mostly 20 µM; stimulated with dexamethasone, 1 µM; active compounds read low; z-score, hits read low;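 active = plate z-score of nuclear minus cytoplasmic receptor signal below a set negative limit, without overly bright fluorescence or cell loss, cut at about -3.5 in these data, passing the limit was not always enough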;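 also: z-score of nuclear minus cytoplasmic ring GR-EGFP intensity difference per well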
#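 Schedule: 48 h induction, then 1 h compound, then 30 min agonist, 37 °C. Buffer or medium: tetracycline-free induction medium containing charcoal-stripped FBS. Reagent: 1.0 µM final dexamethasone stimulus. Evaluation: nuclear versus cytoplasmic GR-EGFP signal, averaged per well. Signal: high-content fluorescence imaging after fixation.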
# Mdm2 ligase inh: MDM2-luciferase reporter signal enhancers, primary screen, MDM2 E3 ligase inhibitor project, cell-based, luminescence, 1536-well. hit rate 0.11% among 210,000. E3 ubiquitin-protein ligase Mdm2 (Homo sapiens), Q00987. signal enhancement, % at 5 µM. cell-based MDM2 ubiquitination luciferase reporter, 2 h; 0 = plate control, 100 = twice control, blank-subtracted. AID 1230, 2008;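 active = signal enhancement of 30% or more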;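 also: luminescence tracks abundance of the self-degrading MDM2-luciferase fusion protein; higher signal means inhibition of MDM2 E3 ligase activity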
#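 Assay system: stable mammalian line carrying autodegrading MDM2–luciferase fusion reporter; Input: 2000 cells in each well; Compound dosing: single-point 5 µM; Schedule: 2 h compound exposure at 37 °C; Signal: SteadyLite luciferase luminescence after 15 min room-temperature reagent incubation; Evaluation: % luminescence enhancement versus blank-corrected plate control mean; Benchmarks: plate controls and plate blanks.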
# zVAD death inh: inhibitors of zVAD-triggered necroptosis, primary screen, L929 cells; L929 zVAD necroptosis rescue, ATP luminescence, 24 h; with zVAD 60 µM; viability rescue, % at 10 µM; hit rate 0.38% among 220,000;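 active = activation, scaled between plate controls, above about 75%, limit read from the data; inactive = activation under that limit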;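 also: 0% = zVAD with DMSO and 100% = DMSO alone without zVAD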
# Autophagy mod: autophagy modulators in MEF cells, primary screen, imaging, high-content, MEF GFP-LC3; calls only at 10 µM (by protocol); MEF GFP-LC3 puncta imaging; test concentration mostly 10 µM; AID 463193, 2010; hit rate 0.98% among 190,000;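 active = percentage of spot-positive cells more than 3 SD above its plate mean, without a fluorescence outlier flag or 80% toxicity; inconclusive = no clear call, values can overlap the other calls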;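 also: spot-positive cell cutoff set from DMSO-treated cells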
# Hck Nef HTS: inhibitors of Nef-activated human Hck kinase, primary screen, biochemical, Z-Lyte FRET, 384-well, Hck-YEEI | inhibition, % at 20 µM | Recombinant Hck-YEEI plus Nef, Z-Lyte FRET kinase assay | Tyrosine-protein kinase HCK (Homo sapiens), P08631 | hit rate 0.68% among 220,000;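 active = Hck-Nef kinase inhibition above about 50%, limit read from the data; inactive = inhibition below that limit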;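 also: 0% = DMSO with Hck plus Nef and 100% = Hck alone without Nef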
# Target sequence (P08631 whole entry, looked up): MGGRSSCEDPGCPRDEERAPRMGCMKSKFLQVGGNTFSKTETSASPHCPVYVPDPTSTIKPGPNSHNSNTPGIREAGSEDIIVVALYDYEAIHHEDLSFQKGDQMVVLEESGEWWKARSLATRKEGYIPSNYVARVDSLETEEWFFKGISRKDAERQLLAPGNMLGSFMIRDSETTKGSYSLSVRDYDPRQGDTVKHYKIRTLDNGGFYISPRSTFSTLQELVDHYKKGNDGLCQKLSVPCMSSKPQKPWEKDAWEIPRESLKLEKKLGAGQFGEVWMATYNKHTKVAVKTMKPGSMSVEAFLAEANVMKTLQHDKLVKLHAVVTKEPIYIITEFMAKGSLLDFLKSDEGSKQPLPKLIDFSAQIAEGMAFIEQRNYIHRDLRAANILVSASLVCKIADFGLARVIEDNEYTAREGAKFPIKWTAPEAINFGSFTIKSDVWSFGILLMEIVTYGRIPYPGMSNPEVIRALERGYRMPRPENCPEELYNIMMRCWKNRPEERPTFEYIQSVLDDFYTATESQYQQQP
# TNF death inh: inhibitors of TNF-alpha triggered necroptosis, primary screen, cell-based, Jurkat FADD-/-, single concentration. Jurkat FADD-/- TNF necroptosis rescue, ATP luminescence, 24 h; 0 = TNF only, 100 = no-TNF cells. hit rate 0.068% among 220,000. activation (protection from cell death), % at 10 µM;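 active = activation, meaning protection from cell death, of at least 50% relative to plate controls; inactive = activation below 50%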;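 also: necroptosis triggered by 40 ng/mL TNF-alpha added together with compound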
# Dynein confirm: dynein cargo transport inhibitors, GR-EGFP translocation, confirmation, imaging, high-content imaging, GR-EGFP cells. calls only at 20 µM. hit rate 69% among 1,000. 3617.4 GR-EGFP nuclear translocation imaging, dexamethasone-induced. shares compounds with Dynein cargo inh;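 active = inhibition of receptor movement into the nucleus at or above a set limit in both runs, with normal cell brightness and cell count; inconclusive = limit reached in only one run, brightness and count normal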;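 also: dexamethasone at 1 µM final in well for 30 min; nuclear minus cytoplasmic GR-EGFP mean intensity difference in channel 2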
# The depositor's hits bear a star; i = inactive; ? = inconclusive; · = no result shown; + = active, no number.
SMILES,Dynein cargo inh,Mdm2 ligase inh,zVAD death inh,Autophagy mod,Hck Nef HTS,TNF death inh,Dynein confirm
Cn1nnnc1SCC(=O)Nc1ccc(S(=O)(=O)N2CCOCC2)cc1,-0.479,-11.8,1.3,·,4.0,2.5,·
O=C(OCCN1C(=O)c2cccc3c(N4CCOCC4)ccc(c23)C1=O)c1ccc(Cl)cc1Cl,-10.7,-7.7,0.2,+,-7.3,-4.5,+
Cc1ccc(NC(=O)c2ccc(NCCN)c([N+](=O)[O-])c2)cc1,-0.385,-2.6,2.5,i,5.5,1.5,·
Cc1cc(C(=O)CCl)c(C)n1CCc1ccc(Cl)cc1,-6.29*,·,0.1,i,23.0,-13.8,+
CC1=CC(=O)C=C(C)C1=NOS(=O)(=O)c1ccccc1,-5*,-36.1,3.3,i,-19.9,-21.4,+
Cc1ccc(C(=O)/C=C/c2ccccc2)o1,-3.73*,-8.2,0.6,i,7.3,0.1,?
O=C(/C=C/Sc1ccccc1)c1ccccc1,-3.59*,-13.4,-0.5,i,4.2,-22.0,+
O=C(CSCc1ccc(Cl)cc1)Nc1ccc(S(=O)(=O)N2CCOCC2)cc1,0.249,-5.7,0.8,i,0.8,6.0,·
CCOC(=O)c1c(NC(=O)C2COc3ccccc3O2)sc2c1CCN(Cc1ccccc1)C2 (configuration not stated),-0.453,-15.0,0.9,i,3.1,2.9,·
CCCCN(C)C(=O)c1c[nH]c2ccc(S(=O)(=O)N3CCOCC3)cc2c1=O,-0.691,-3.9,-0.2,i,-2.5,0.8,·
CC1=CC(=O)C(C(C)C)=C/C1=N/OS(=O)(=O)c1ccccc1,-4.21*,-77.6,35.9,·,11.0,-32.5,i
CCOC(=O)c1ccccc1NC(=O)C1CC(=O)N(c2ccccc2)C1 (configuration not stated),1.76,-9.3,1.2,i,15.3,-0.1,·
CCn1nc(C)cc1C(=O)Sc1cccc(Cl)c1,-3.51*,-17.6,-1.0,·,17.6,-16.8,+
O=c1cnn(-c2ccccc2)c(-c2ccccc2)c1,-0.313,0.1,0.4,i,1.8,-0.5,·
O=C(Oc1ccc2c3c(c(=O)oc2c1)CCCC3)c1cccs1,0.724,-5.0,0.0,i,14.5,1.1,·
Cc1ccc2cc3c(N)c(C(=O)Nc4c(C)[nH]c(=O)[nH]c4=O)sc3nc2c1,0.543,-9.5,1.9,+,-0.4,1.6,·
O=C1CCN(C(=O)c2cccs2)c2ccccc21,-0.496,5.5,0.8,i,4.1,1.0,·
O=c1ccc(-c2ccccc2)no1,-1.31,-5.4,0.9,·,12.4,1.1,·
COc1cc(/C=C2\SC(=Nc3ccccc3)N(CCc3c[nH]c4ccccc34)C2=O)ccc1OC(C)C(=O)O (configuration not stated),0.525,-10.9,2.0,i,4.4,1.7,·
C(=N\Nc1ccccn1)/c1ccc(N2CCOCC2)cc1,0.737,-12.6,74.7,i,33.0,29.9,·
CS(=O)(=O)c1ccc(C(=O)OCc2nnc(-c3ccc(Cl)cc3)o2)cc1[N+](=O)[O-],-5.59*,-15.4,1.7,i,33.7,-0.5,+
COc1ccccc1C(=O)NNC(=O)C(=O)NCc1ccccc1,0.693,-15.4,0.8,i,14.6,-1.5,·
O=c1[nH]c2ccccc2c2oc(CCl)nc12,-4.14*,-12.9,-1.2,·,0.8,-21.3,?
CC(C)N(C(=O)COC(=O)c1ccccc1C(=O)c1ccc(Cl)c([N+](=O)[O-])c1)C(C)C,-3.63*,-8.6,19.9,i,1.2,-8.8,i
Cc1ccc(O)c(NC(=O)c2cc([N+](=O)[O-])ccc2Cl)c1,-3.68*,1.3,16.0,i,17.3,-4.2,+
SMILES,Dynein cargo inh,Mdm2 ligase inh,zVAD death inh,Autophagy mod,Hck Nef HTS,TNF death inh,Dynein confirm
Cc1cc(O)c(NC(=O)c2cc([N+](=O)[O-])ccc2Cl)cc1C,-0.899,-0.5,4.1,i,20.9,5.4,·
COc1ccc([N+](=O)[O-])cc1NC(=O)c1ccco1,-0.224,5.7,9.8,i,18.5,-0.3,·
CC1CCN(C(=O)CCc2ccc(S(=O)(=O)NC(C)C)cc2)CC1,0.155,-14.6,0.0,i,-9.5,-0.5,·
COc1ccc(NC(=O)CC2Sc3ncnn3C2=O)cc1 (configuration not stated),-4.05*,-5.6,-0.2,·,-34.2,-0.1,i
CC(C)c1ccc(/C=C/C(=O)n2nnc3ccccc32)cc1,-4.53*,-3.6,-0.1,i,-30.5,-20.2,+
COc1ccc(-c2ccc(S(=O)(=O)NCC3CCCO3)cc2)cc1 (configuration not stated),-0.57,-20.8,1.3,i,2.9,0.1,·
COc1cc(/C=N/Nc2ncc(C(F)(F)F)cc2Cl)cc(OC)c1O,-0.54,5.0,0.5,i,6.0,0.0,·
CC(=O)O[C@@H]1C[C@H]2C(C)(C)C(=O)C=C[C@]2(C)[C@H]2CC[C@@]3(C)[C@H](c4ccoc4)OC(=O)[C@H]4O[C@]43[C@@]21C,-3.86*,·,1.1,i,-1.0,-8.7,+
CCn1c(C)c(CS(=O)(=O)c2ccccc2)[nH]c1=O,-5.57*,-24.4,6.5,i,7.3,0.5,+
c1csc(-c2noc(CN3CCc4sccc4C3)n2)c1,-1.67,-5.0,0.4,i,16.9,-0.1,·
Brc1ccccc1/C=N/Nc1ccccn1,2.15,-5.1,52.1,i,2.0,2.9,·
CCSc1nc2ccccc2n1C(=O)/C=C\c1ccc(OC)c(OC)c1,-4.33*,42.7*,-0.4,i,2.7,36.0,+
COc1ccc(CCn2c(C)cc(C(=O)CCl)c2C)cc1OC,-3.71*,-16.5,-1.6,i,10.7,-14.3,+
